UBC13 inh = UBC13 polyubiquitin chain formation inhibitors, primary screen, biochemical, TR-FRET, uHTS; actives 0.47% (n = 330,000); Ubiquitin-conjugating enzyme E2 N (Homo sapiens), P61088; inhibition, % at 20 µM; in the data active means inhibition above about 45%, passing the limit was not always enough
UPR CHOP act = activators of apoptotic CHOP UPR arm, primary screen, cell-based, CHO-CHOP luciferase reporter, luminescence, uHTS; UPR activation; percent of tunicamycin response over DMSO baseline; activation, % at 10 µM; actives 0.34% (n = 330,000); AID 449763, 2010;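 active means at 10 µM dose, activation of 40% or more, normalized to positive control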;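 further: 100% = tunicamycin at 10 µg/mL and 0% = DMSO alone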
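Assay system: CHO cells with stable CHOP pathway luciferase reporter; Buffer or medium: F12 plus 10% serum; Times: 16-18 h cell attachment, then 6 h compound exposure, 37 °C; Signal: luciferase luminescence; Read-out basis: percent activation relative to tunicamycin control; Control set: tunicamycin high control, DMSO low control.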
Mdm2 MdmX PPI = inhibitors of human Mdm2-MdmX association, primary screen, cell-based, luminescence, split luciferase, SaOS-2, uHTS | Protein Mdm4 (Homo sapiens) + E3 ubiquitin-protein ligase Mdm2 (Homo sapiens), … | actives 3% (n = 330,000) | inhibition, % at 8 µM | AID 485346, 2010 | SaOS-2 split-luciferase Mdm2/MdmX complementation;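 active means inhibition of at least 50% at 8 µM in the primary screen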
Target sequence (O15151 whole entry, looked up): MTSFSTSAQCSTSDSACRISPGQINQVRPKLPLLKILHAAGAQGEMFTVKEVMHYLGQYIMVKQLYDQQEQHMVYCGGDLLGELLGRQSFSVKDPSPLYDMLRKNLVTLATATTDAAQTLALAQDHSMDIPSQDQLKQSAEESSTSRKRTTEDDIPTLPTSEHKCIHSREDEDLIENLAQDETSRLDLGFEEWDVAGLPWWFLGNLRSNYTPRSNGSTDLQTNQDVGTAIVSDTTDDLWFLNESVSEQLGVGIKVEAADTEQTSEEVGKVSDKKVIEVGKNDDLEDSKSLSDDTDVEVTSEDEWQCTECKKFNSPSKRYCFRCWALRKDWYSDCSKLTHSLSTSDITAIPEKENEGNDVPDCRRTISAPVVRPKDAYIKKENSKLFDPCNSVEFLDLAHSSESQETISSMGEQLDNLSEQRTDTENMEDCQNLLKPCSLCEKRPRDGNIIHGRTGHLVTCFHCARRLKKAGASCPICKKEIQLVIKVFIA
Target sequence (Q00987 whole entry, looked up): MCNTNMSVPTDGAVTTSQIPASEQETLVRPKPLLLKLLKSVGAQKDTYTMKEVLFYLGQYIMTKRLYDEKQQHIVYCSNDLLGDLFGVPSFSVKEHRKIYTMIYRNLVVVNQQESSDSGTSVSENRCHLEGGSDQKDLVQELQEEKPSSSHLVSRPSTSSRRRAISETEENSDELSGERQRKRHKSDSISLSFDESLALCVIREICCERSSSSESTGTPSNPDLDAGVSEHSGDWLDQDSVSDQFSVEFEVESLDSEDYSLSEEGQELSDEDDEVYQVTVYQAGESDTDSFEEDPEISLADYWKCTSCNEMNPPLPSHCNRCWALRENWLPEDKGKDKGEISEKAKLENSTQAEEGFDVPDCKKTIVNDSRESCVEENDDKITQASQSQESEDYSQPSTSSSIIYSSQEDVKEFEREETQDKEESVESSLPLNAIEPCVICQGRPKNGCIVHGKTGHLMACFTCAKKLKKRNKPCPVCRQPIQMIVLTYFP
Apaf1 inhib = inhibitors of human Apaf-1 apoptosome, primary screen, biochemical, DEVD-Rh110 fluorescence, uHTS; Apoptotic protease-activating factor 1 (Homo sapiens), O14727; reconstituted apoptosome caspase-3 activity; inhibition, % at 20 µM; actives 0.71% (n = 330,000); active means inhibition of at least 40% at 20 µM;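 further: plate controls were DMSO wells for no effect and DEVD-CHO caspase inhibitor wells for full effect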
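Material: biochemical Apaf-1 apoptosome reconstitution. Medium: Hepes buffer, pH 7.5. Also added: cytochrome c activation, bis-DEVD rhodamine 110 substrate. Timing: 30 min compound preincubation, 50 min activation, room temperature. Measured by: rhodamine 110 fluorescence at Ex 480/Em 540 nm.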
XBP1 UPR activ = activators of adaptive XBP1 UPR arm, primary screen, cell-based, CHO-XBP1 luciferase reporter, luminescence, uHTS; IRE1-XBP1 UPR activation; percent of tunicamycin response, DMSO as zero; activation, % at 20 µM; actives 0.33% (n = 330,000); AID 463104, 2010;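 active means versus positive control, 20 µM dose yields 30% or more activation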;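 further: 100% = tunicamycin at 10 µg/mL and 0% = DMSO only wells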
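Material – CHO cell line with stable XBP1 luciferase reporter · Buffer or medium – F12 plus 10% FBS · Compound – single point, 20 µM final compound, 1% DMSO · Schedule – 16-18 h cell attachment at 37 °C, then 6 h compound exposure · Signal – Steady-Glo luminescence read · Benchmarks – high control tunicamycin 10 µg/mL final, low control DMSO vehicle only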
Apaf-1 inh conf = Apaf-1 inhibitors, single-dose retest, confirmation, biochemical, fluorescence, DEVD-Rh110, 20 µM; shares compounds with Apaf1 inhib; reconstituted apoptosome, caspase-3 DEVD-Rh110 fluorescence; inhibition, % at 20 µM; actives 25% (n = 1,800); AID 504614, 2011;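 active means mean inhibition of at least 40% at 20 µM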;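 further: plate controls were DMSO wells for no effect and DEVD-CHO caspase inhibitor control wells for full effect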
Rh110 quench = Rh110 fluorescence interference by putative Apaf-1 inhibitors, confirmation, artefact control for Apaf-1 inhibitor project, biochemical, 20 µM; shares compounds with Apaf1 inhib; quenched caspase reaction; activation (fluorescence interference), % at 20 µM; 1,800 tested, under 10 active; AID 504615, 2011;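 active means signal rise of 40% or more at 20 µM, treated as a fluorescence artifact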
The depositor's hits bear a star; / = not tested or not shown; ! = not confirmed by another sample. In the library only some 4.1% were active in any assay of this set; here they are far more common.

SMILES | UBC13 inh | UPR CHOP act | Mdm2 MdmX PPI | Apaf1 inhib | XBP1 UPR activ | Apaf-1 inh conf | Rh110 quench
COc1cc(C(=O)O/N=C2\C=CC(=O)C=C2C)cc(OC)c1OC | -3 | 12 | 29 | -11 | -4 | / | /
COc1ccc(NC(=O)Cc2ccc(Cl)c(Cl)c2)cn1 | 3 | 0 | 6 | -6 | 1 | / | /
Cc1ccccc1NC(=S)Nc1cccc2cnccc12 | -30 | 1 | 5 | 91* | -3 | 9 | 1
COc1cc2sc3cc(NCC[C@@H]4CCCN4C)ccc3c(=O)c2cc1OC | 45 | 5 | -8 | 55* | 10 | 23 | 14
C[C@@H](NC(=O)c1[nH]cnc1C(=O)Nc1ccccc1)c1ccccc1 | -9 | 2 | 38 | 18 | -1 | / | /
C[C@H](CO)N1C[C@H](C)[C@@H](CN(C)Cc2ccc(Cl)c(Cl)c2)Oc2c(NC(=O)CCC(F)(F)F)cccc2C1=O | 7 | 2 | 15 | 46* | 0 | 23 | 17
O=C(CSc1ccccc1F)NCCCN1CCCC1=O | 1 | 1 | -36 | -1 | 0 | / | /
CC(C)(C)c1cc(C(=O)N/N=C/c2ccc(-c3ccccc3[N+](=O)[O-])o2)n[nH]1 | -38 | 7 | -8 | 42* | 13 | 16 | -3
COCCN(C(=O)COC(=O)c1ccc(C=O)cc1)c1c(N)n(Cc2ccccc2)c(=O)[nH]c1=O | 1 | 4 | 17 | 8 | -1 | / | /
CCN(CC(=O)Nc1ccc(OC)cc1)C(=O)C1CCN(C(=O)c2ccc(Cl)cc2)CC1 | 40 | -1 | -5 | 58* | 0 | 38 | 2
COc1ccccc1N1C(C)=CC(=C(C#N)c2nc3ccccc3s2)C=C1C | -14 | 0 | 37 | 56* | -8 | 23 | 1
O=C(NNC(=O)c1nn(-c2ccc(F)cc2)ccc1=O)Nc1cccc(Cl)c1 | 10 | -1 | 13 | -15 | -3 | / | /
Oc1ccc(-c2csc(-c3cccnc3)n2)c(O)c1 | 4 | 4 | -18 | 8 | 1 | / | /
Oc1ccc(N=Cc2ccc(-c3cccs3)s2)cc1 | 2 | 2 | -15 | 96* | 2 | 26 | 5
CCOc1cccc(N(C(=O)C2COc3ccccc3O2)C(C(=O)NC2CCCCC2)c2ccc(O)cc2)c1 (stereo unspecified) | 3 | -1 | -2 | 47* | 2 | 11 | 1
O=C(Cc1cc(=O)[nH][nH]1)N/N=C/c1cccc(Cl)c1Cl | -5 | -1 | -12 | 48*! | 2 | 11 | 3
O=C(O)c1ccc(CNC(=O)C23CC4CC(CC(C4)C2)C3)cc1 | -2 | 0 | 19 | 8 | -2 | / | /
Cc1ccc(-n2nc3ccc(N)cc3n2)cc1C | -23 | -2 | -134 | 80* | -4 | 29 | 1
Cc1ccc2cc3c(N)c(C(=O)N4CCOCC4)sc3nc2c1 | -14 | 4 | -20 | 9 | 0 | / | /
O=C1/C(=C/c2cccs2)SC(=S)N1CC(=O)N1CCCCC1CCO (stereo unspecified) | -8 | 2 | 32 | -2 | -3 | / | /
CCCN1C(=O)/C(=C/c2cc(C)n(C)c2C)SC1=Nc1ccc(OC)cc1 | -14 | 0 | 18 | 41* | 2 | 19 | 9
Cc1cc(Br)ccc1NC(=O)CN1CCN(c2ccccn2)CC1 | 1 | -2 | 9 | 4 | -4 | / | /
Nc1nn2cc(-c3ccc(Br)cc3)nc2c2ccccc12 | 19 | 7 | -121 | 5 | 10 | / | /
COc1ccc(CCN(C)C(=O)c2cccc(S(=O)(=O)NCc3ccccc3)c2)cc1OC | 8 | 0 | 22 | 57* | -2 | 38 | 5
CN1CCc2c(sc3c2C(=O)NC(c2ccco2)N3)C1 (stereo unspecified) | -6 | 3 | 22 | 3 | -3 | / | /
SMILES | UBC13 inh | UPR CHOP act | Mdm2 MdmX PPI | Apaf1 inhib | XBP1 UPR activ | Apaf-1 inh conf | Rh110 quench
CC(Nc1cccc2ccccc12)C(=O)N/N=C/c1ccccn1 (stereo unspecified) | -116 | 1 | 26 | 95* | 8 | 6 | 8
CC(C)c1ccc(NC(=O)c2ccccc2NC(=O)C2CCCCC2C(=O)O)cc1 (stereo unspecified) | -18 | 4 | -72 | 2 | 3 | / | /
CCCN(CC(=O)Nc1ccccc1C)C(=O)C1CC(=O)N(c2ccccc2C(C)CC)C1 (stereo unspecified) | 15 | 0 | 12 | 48* | -1 | 33 | 4
CCN(CC)CCOC(=O)c1ccc(NC(=O)CCCN2C(=O)S/C(=C/c3ccc(OC)cc3)C2=S)cc1 | 22 | -5 | 48 | 44* | -10 | 27 | 7
Cc1cc(C(=O)OCC(=O)c2c(N)n(C)c(=O)n(C)c2=O)c(C)n1-c1ccccc1 | 2 | 3 | 22 | 6 | 5 | / | /
O=C(Cc1cc(=O)[nH][nH]1)N/N=C/c1c(F)cccc1Cl | -9 | 0 | -15 | 25 | -2 | / | /
CCOC(=O)N1CCN(C(=O)c2c(Cl)cnn2C)CC1 | 4 | 1 | 11 | -5 | 0 | / | /
COc1ccc(CN(C)C(=O)c2ccc(OCC(=O)Nc3cccc(C(F)(F)F)c3)c(OC)c2)c(OC)c1 | 16 | -1 | 13 | 45* | -2 | 35 | -1
O=C(CCn1cnc(-c2ccccc2)c1-c1ccccc1)N/N=C/c1ccc(O)cc1 | 5 | 0 | 19 | 5 | -3 | / | /
Cc1cnc(NC(=O)CSc2ncc(-c3ccccc3)n2Cc2ccco2)s1 | 1 | 0 | 6 | 42* | -1 | 21 | 11
O=C(c1ccc2nc(-c3ccco3)c(-c3ccco3)nc2c1)N1CCN(c2ncccn2)CC1 | -28 | -1 | 9 | 57* | 0 | 22 | 0
COc1ccc(C2CC(c3ccccc3)=NN2C(=O)COC(=O)c2cccc(N)c2)cc1 (stereo unspecified) | 11 | 1 | 28 | 0 | -1 | / | /
CCN1/C(=C/C=C/C=C/C=C/c2sc3ccccc3[n+]2CC)Sc2ccccc21 | 25 | 21 | 23 | 2 | 0 | / | /
Cc1ccc(NC(=O)NNS(=O)(=O)c2ccc(Br)cc2)cc1 | -2 | -1 | 5 | 3 | -2 | / | /
CCOC(=O)C1CCCN(C2=C(NS(=O)(=O)c3ccc(Br)cc3)C(=O)c3ccccc3C2=O)C1 (stereo unspecified) | -84 | 1 | 8 | 67* | -3 | 48* | 21
CSCCC(NC(=O)c1ccccc1Br)C(=O)N1CCN(C(C)=O)CC1 (stereo unspecified) | 1 | 0 | 5 | 48* | -1 | 37 | -1
CC(=O)Nc1ccc(C(=O)COC(=O)c2nc3nc(C)cc(C)n3n2)cc1 | -11 | 0 | -5 | 41* | -1 | 10 | 2
N#Cc1c(N)n(CCc2ccc(F)cc2)c2nc3ccccc3nc12 | -12 | 3 | -3 | 82* | -5 | 19 | 10
